The results in this text go back to ChEMBL document CHEMBL1126807, “Inhibition of bone resorption by H+/K(+)-ATPase inhibitors” (J Med Chem, 1993).

The species named for assay [1] is Rattus norvegicus. The assay can be described thus: Tested for the inhibition of bone resorption in neonatal rat long bones by measuring mean total resorption at 10 e -8 M (sd 7210). In kind it is functional. The procedure, abridged: (§1)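 Osteoclasts mechanically disaggregated from neonatal rat long bones into Hepes-buffered medium 199, settled 30 s, allowed to attach to bone slices (2.5 mm²) for 15 min at 37 °C, washed, then cultured overnight in 10% newborn calf serum in Hanks-buffered MEM with or without drug. Cells removed with 10% NaOCl, slices gold-coated, entire surface scanned by SEM for pit number, pit size and resorbed plan area. Student's t-test.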

Assay [2] is filed under the species Rattus norvegicus. The assay can be described thus: Tested for inhibition of bone resorption by osteoclasts in a bone slice assay in rats at 10 e -7 M. It counts as functional. Put shortly: as §1
For assay [3], the species on record is Rattus norvegicus. The assay can be described thus: Tested for the inhibition of bone resorption by measuring number of pits/slice at 10 e -7 M (sd 3.53). In kind it is functional. Put shortly: as §1
The species named for assay [4] is Rattus norvegicus. The assay can be described thus: Tested for the inhibition of bone resorption by measuring number of pits/slice at 10 e -8 M (sd 4.87). In kind it is functional. Put shortly: as §1
The species named for assay [5] is Rattus norvegicus. The assay can be described thus: Tested for the inhibition of bone resorption by measuring mean total resorption at 10 e -5 M (sd 2675). It counts as functional. Put shortly:
as §1

The species named for assay [6] is Rattus norvegicus. The assay can be described thus: Tested for the inhibition of bone resorption in neonatal rat long bones by measuring mean total resorption at 10 e -7 M (sd 4081). It counts as functional. Put shortly: as §1
Assay [7] in a line: Tested for reversible inhibition against gastric H+/K+-ATPase isolated from porcine gastric microsomes; value ranges from […]. In kind it is functional, Sus scrofa, Stomach.
The species named for assay [8] is Rattus norvegicus. The assay can be described thus: Tested for the inhibition of bone resorption in neonatal rat long bones by measuring mean total resorption at 10 e -6 M (sd 4446). In kind it is functional. The procedure, abridged: as §1
For assay [9], the species on record is Rattus norvegicus. The assay can be described thus: Tested for the inhibition of bone resorption by measuring number of pits/slice at 10 e -5 M (sd 2.74). It counts as functional. The procedure, abridged: as §1
Assay [10] can be described thus: Tested for the inhibition of reversibility of hog gastric H+/K+-ATPase at 0.05 uM (200-fold dilution after pre-incubation). The arrangement: scale not given: the % may be the effect or the level left. In kind it is functional, Sus scrofa, Stomach.
The species entered for assay [11] is Rattus norvegicus. The assay can be described thus: Tested for the inhibition of bone resorption by measuring number of pits/slice at 10 e -6 M (sd 3.87). It counts as functional. The procedure, abridged:
as §1

For assay [12], the species on record is Rattus norvegicus. The assay can be described thus: Tested for the inhibition of bone resorption in neonatal rat long bones by measuring mean pit size at 10 e -8 M (sd 1498). It counts as functional. The procedure, abridged:
as §1

The species entered for assay [13] is Rattus norvegicus. The assay can be described thus: Tested for the inhibition of bone resorption by measuring mean pit size at 10 e -5 M (sd 1012). In kind it is functional. Put shortly:
as §1

For assay [14], the species on record is Rattus norvegicus. The assay can be described thus: Tested for the inhibition of bone resorption by measuring mean pit size at 10 e -6 M (sd 963). It counts as functional. Put shortly: as §1
Assay [15] can be described thus: Tested for the inhibition of reversibility of hog gastric H+/K+-ATPase at 10 uM. It counts as functional, Sus scrofa, Stomach. Further details: scale not given: the % may be the effect or the level left.
The species named for assay [16] is Rattus norvegicus. The assay can be described thus: Tested for inhibition of bone resorption by osteoclasts in a bone slice assay in rats at 10 e -5 M. In kind it is functional. The procedure, abridged: as §1
For assay [17], the species on record is Rattus norvegicus. The assay can be described thus: Tested for the inhibition of bone resorption by measuring mean total resorption at 10 e -5 M (sd 1111). In kind it is functional. The procedure, abridged: as §1
Assay [18] in a line: Tested for reversible inhibition against gastric H+/K+-ATPase isolated from porcine gastric microsomes; value ranges from 3-10 uM. In kind it is functional, Sus scrofa, Stomach.
For assay [19], the species on record is Rattus norvegicus. The assay can be described thus: Tested for the inhibition of bone resorption by measuring mean pit size at 10 e -7 M (sd 1032). In kind it is functional. The procedure, abridged: as §1
For assay [20], the species on record is Rattus norvegicus. The assay can be described thus: Tested for the inhibition of bone resorption by measuring mean pit size at 10 e -5 M (sd 562). It counts as functional. Put shortly:
as §1

Assay [21] is described as follows: Tested for the inhibition of reversibility of hog gastric H+/K+-ATPase at 0.01 uM (200-fold dilution after pre-incubation). In kind it is functional, Sus scrofa, Stomach. The arrangement: scale not given: the % may be the effect or the level left.
Assay [22] is filed under the species Rattus norvegicus. The assay can be described thus: Tested for the inhibition of bone resorption by measuring mean pit size at 10 e -6 M (sd 814). In kind it is functional. Put shortly:
as §1

The species named for assay [23] is Rattus norvegicus. The assay can be described thus: Tested for the inhibition of bone resorption by measuring number of pits/slice at 10 e -8 M (sd 5.51). In kind it is functional. The procedure, abridged:
as §1

For assay [24], the species on record is Rattus norvegicus. The assay can be described thus: Tested for the inhibition of bone resorption by measuring number of pits/slice at 10 e -7 M (sd 3.94). It counts as functional. The procedure, abridged:
as §1

Assay [25] is filed under the species Rattus norvegicus. The assay can be described thus: Tested for the inhibition of bone resorption by measuring mean total resorption at 10 e -6 M (sd 3349). In kind it is functional. The procedure, abridged:
as §1

The nature of assay [26]: Tested for the inhibition of reversibility of hog gastric H+/K+-ATPase at 2 uM. It counts as functional, Sus scrofa, Stomach. Further details: scale not given: the % may be the effect or the level left.
Assay [27] is filed under the species Rattus norvegicus. The assay can be described thus: Tested for the inhibition of bone resorption by measuring mean total resorption at 10 e -7 M (sd 4088). In kind it is functional. The procedure, abridged: as §1
Assay [28] is filed under the species Rattus norvegicus. The assay can be described thus: Tested for the inhibition of bone resorption by measuring number of pits/slice at 10 e -5 M (sd 1.88). It counts as functional. Put shortly:
as §1

Assay [29] is filed under the species Rattus norvegicus. The assay can be described thus: Tested for the inhibition of bone resorption by measuring mean total resorption at 10 e -8 M (sd 5079). It counts as functional. Put shortly: as §1
For assay [30], the species on record is Rattus norvegicus. The assay can be described thus: Tested for the inhibition of bone resorption by measuring number of pits/slice at 10 e -6 M (sd 3.46). It counts as functional. The procedure, abridged: as §1
The species entered for assay [31] is Rattus norvegicus. The assay can be described thus: Tested for the inhibition of bone resorption by measuring mean pit size at 10 e -8 M (sd 1092). In kind it is functional. Put shortly:
as §1

Structures are written as SMILES.

Usually IC50 stands for the concentration at which inhibition is half-maximal. With `CCOC(=O)CCC(=O)c1cnc2c(OC)cccc2c1Nc1ccccc1C`, the Mean total resorption worked out at 8400 um2 in assay [1], 2040 um2 in [5], 4790 um2 in assay [6] and 4040 um2 in [8]. The IC50 in assay [2] was found to be 2 µM; in [7], 10 µM. Besides, the No. of pits/slice in [3] amounted to 4.67; in assay [4], 5.89; in assay [9], 2.22; in assay [11], 3.39. Besides, the Activity in [10] came out at 100%; in [15], 60%. In addition, the Mean pit size stood at 1450 µm² in assay [12], 948 µm² in assay [13] and 1190 µm² in assay [14].
`CCOC(=O)c1cnc2c(OC)cccc2c1Nc1ccccc1C`: the IC50 in [16] was determined as 4 µM; in [18] it was 3 µM. Further, the Mean total resorption in [17] was 1270 um2; in [25], 7300 um2; in assay [27], 9060 um2; in assay [29], 8740 um2. Also, the Mean pit size in assay [19] is 919 µm²; in [20], 477 µm²; in [22] it was 798 µm²; in [31] it was 926 µm². The Activity in assay [21] is 90%; in assay [26] it was 66%. Moreover, the No. of pits/slice in assay [23] was found to be 9.83; in assay [24] it was 9.5; in assay [28] it was 2.67; in assay [30], 9.17.
